# Screening data (PubChem BioAssay)
# APP 5'UTR act: APP 5'UTR luciferase reporter activation; SH-SY5Y APP 5'UTR luciferase reporter, luminescence; zero percent = DMSO vehicle wells; activation, % at 2 µM; 1% of 190,000 active;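 active = activation above a set limit, based on mean plus 3 SD of controls, cut at about 140% in these data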
# STAT1 blocker: reduces IFN-gamma driven STAT1 reporter signal | inhibition, % at 5.5 µM | 0.35% of 200,000 active | NIH 3T3 STAT1-luciferase reporter, luminescence;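 active = inhibition above a set limit, the mean inhibition across all tested compounds plus 3 SD, cut at about 34% in these data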
# NF-kB neuron act: raises NF-kB expression in human neuronal cells; NF-kB reporter expression; hits give high values; fold change at 12.5 µM; 1.6% of 190,000 active; AID 1239; in the data active = fold change above about 3.3
# STAT3 blocker: STAT3 signaling inhibition; inhibition, % at 5.5 µM; U3A cells, IL-6 STAT3-luciferase reporter, luminescence; host cell line lacks STAT1; 0.89% of 190,000 active;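 active = inhibition above the mean inhibition across all screened compounds plus 3 SD, cut at about 44% in these data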
# STAT1 act: activators of IFN-gamma induced STAT1 signaling; NIH 3T3 STAT1-luciferase reporter, luminescence; 100% = IFN-gamma alone, no compound; activation (% of control), % at 5.5 µM; 2.6% of 200,000 active; AID 932;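 active = activation above the screen-wide mean activation plus 3 SD, cut at about 130% in these data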
# STAT3 activator: STAT3 signaling activation; U3A cells, IL-6 STAT3-luciferase reporter, luminescence; 100% = signal with IL-6 EC80 alone; activation (% of control), % at 5.6 µM; 0.91% of 190,000 active; AID 871;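 active = activation above the screen-wide mean of compound activation plus 3 SD, cut at about 130% in these data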
#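 Material: STAT3-luciferase reporter U3A cells; Probe or stimulus: IL-6 (33 ng/mL); Incubation: compound pre-incubation 1 h before IL-6, then 6 h stimulation at 37 °C; Technique: luminescence from STAT3-driven luciferase reporter; Evaluation: % activation versus median of IL-6-stimulated wells; Controls: IL-6-only high control.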
# Hits are given with their value; 0 = inactive; - = no result shown. This is a sample that favours compounds with a hit; in the whole collection about 4.9% have one here.
SMILES,APP 5'UTR act,STAT1 blocker,NF-kB neuron act,STAT3 blocker,STAT1 act,STAT3 activator
O=C(Cc1c(F)cccc1Cl)Nc1nc2ccccc2s1,0,0,0,0,135,0
CSc1ccc(C2c3[nH]c4ccccc4c3CCN2C(=O)c2ccnn2C)cc1 (stereo not drawn),0,0,0,0,137,150
O=C1C(Nc2ccccc2)=C/C(=N/S(=O)(=O)c2cccs2)c2ccccc21,0,0,0,0,0,136
Cc1nc2ccccc2c(=O)n1NC(=O)C1CC1C (stereo not drawn),0,0,0,0,0,0
COc1cccc(Oc2nnnn2-c2ccccc2)c1,0,0,0,0,131,0
Cn1c(=O)c2ncn(CC(=O)N=Nc3c(O)[nH]c4ccccc34)c2n(C)c1=O,0,0,0,0,0,0
CCOC(=O)c1sc(Nc2ccccc2)nc1C,0,0,0,0,0,0
Cc1ccc(NC2=C(N3CCOCC3)C(=O)c3ccccc3C2=O)cc1,151,0,0,0,0,0
CC(C)c1nc(SCC(=O)N2CC(=O)Nc3ccccc32)c2ccccc2n1,0,0,0,0,0,0
CC1(C)CC(=O)C2=C(C1)OC1=C(C(=O)CC(C)(C)C1)C2c1ccc(O)cc1O,0,0,6.18,0,0,0
CC1=C(C(=O)Nc2ccccc2)C(c2coc3ccccc3c2=O)C2=C(CCCC2=O)N1 (stereo not drawn),0,0,0,0,0,0
COc1ccc(C(=O)/C=C/Nc2ccc(C)cn2)cc1OC,145,0,5.2,0,143,0
CCOC(=O)c1cc(-c2ccc(OC)cc2)n(CCC(=O)NC2CCN(Cc3ccccc3)CC2)c1C,0,0,0,0,0,0
Cc1cc(C(=O)Nc2nnc(C3CCCCC3)s2)no1,0,0,0,0,0,0
COc1ccc(C2CC(c3c(O)cc(C)oc3=O)=NCCS2)c(OC)c1 (stereo not drawn),0,0,5.8,0,136.4,163.8
COc1ccc(-c2cc(C(=O)N/N=C/c3sccc3C)c3ccccc3n2)c(OC)c1,0,0,0,0,0,134.8
Cc1cc(Cl)ccc1NC(=S)Nc1ccccn1,0,0,0,0,130,0
Cc1ccc(C(=O)NC(=S)Nc2ccccc2N2CCCC2)cc1[N+](=O)[O-],0,0,0,0,0,133.6
COc1ccc(C(=O)Nc2ccc(NC(=O)c3cnccn3)cn2)cc1,0,0,0,0,0,0
N#Cc1ccc(NC(=O)COC(=O)CSc2nnc(-c3ccc(Cl)cc3)o2)cc1,0,0,0,0,0,0
COc1cccc(OC)c1C(=O)Nc1cccnc1,0,0,0,0,0,0
O=C(/C=C\Nc1ccc(Cl)cn1)c1ccc(Br)cc1,0,0,0,0,134,0
CN(C)/C=C/C(=O)c1ccc(-c2ccc(Cl)cc2Cl)o1,0,0,0,0,0,0
CCC(CO)Nc1ncnc2c1cnn2-c1ccc(Cl)cc1 (stereo not drawn),162.5,0,0,0,146.8,0
CCCCC(CC)c1nnc(NC(=O)c2cccs2)s1 (stereo not drawn),0,0,0,0,0,0
SMILES,APP 5'UTR act,STAT1 blocker,NF-kB neuron act,STAT3 blocker,STAT1 act,STAT3 activator
Cc1noc(/C=C/Nc2ccc(F)cc2F)c1[N+](=O)[O-],173.0,0,6.93,0,146.6,0
Cc1ccc(NC(=O)CCn2cnc3ccccc3c2=O)cc1Cl,0,0,0,0,130.8,0
COCCNC(=O)c1cc(-c2cccs2)on1,0,0,6.4,0,135,0
COc1ccc(-c2cc(=O)c3cc(O)ccc3o2)cc1,0,0,6.5,-,145,-
CC(=O)N(/N=C1\Sc2ccccc2C1=O)c1ccc(C)cc1C,0,0,0,0,0,0
Cc1c(C(=O)Oc2ccc(-c3cnc4ccccc4n3)cc2)cccc1[N+](=O)[O-],0,0,0,0,0,0
N/C(=N\OC(=O)COc1ccc2ccccc2c1Br)c1ccccn1,0,0,-,0,139,0
Cc1ccc(-c2nc(N)n(C(=O)Cc3ccccc3)n2)cc1,0,0,0,0,0,0
Cc1cccc(C2NC(=O)c3c(sc(C)c3C)N2)c1O (stereo not drawn),0,0,0,0,0,0
CC(C)NC(=O)NC(=O)CN1C(=O)NC(Cc2c[nH]c3ccccc23)C1=O (stereo not drawn),0,0,0,0,0,0
O=C(Nc1ccc2cn[nH]c2c1)c1ccccc1F,0,0,0,0,147,0
COCc1nnc(NC(=O)c2cc(Cl)ccc2OC)s1,0,0,0,0,0,0
CCOC(=O)C(=NCCCN1CCOCC1)NNc1cccc(C(F)(F)F)c1,0,0,0,0,0,0
Cc1ccc(Cn2cccc(-c3nc4ccccc4s3)c2=O)cc1,0,0,0,0,139.6,0
